# RGS4 act – RGS4 potentiation or activation; HEK293 M3R/inducible RGS4, carbachol calcium flux Fluo4; stronger effect = lower value; AID 463111; 0.92% of 310,000 active; B-score at 10 µM;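 active means B-score of the integrated calcium signal more than 4 SD below the library mean, with starting fluorescence not abnormally high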;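 further: negative B-score means reduced calcium response which marks RGS4 activation or potentiation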
#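 test system = M3R-expressing HEK293 line, RGS4 induced by doxycycline | probe or stimulus = carbachol at ECmax as muscarinic agonist stimulus | timing = dye loading 30 min 37 °C, buffer rest 30 min RT | signal = calcium dye Fluo4 fluorescence | evaluation = B score from integrated fluorescence ratio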
# RGS4 block – inhibitors of human RGS4. P49798. HEK293 M3R/RGS4 inducible, Fluo-4 calcium flux; stronger effect = higher value; triggered by carbachol at its EC20. B-score at 10 µM. 0.45% of 310,000 active;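 active means B-score, a plate-corrected calcium signal, over three deviations above library mean, with baseline fluorescence within five deviations of library mean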;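 further: RGS4 expression induced by doxycycline in cells with stable M3 receptor; B-score is computed from the integrated fluorescence ratio over baseline after carbachol; higher B-score means a larger calcium signal and so more RGS4 inhibition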
# Target sequence (P49798 whole entry, looked up): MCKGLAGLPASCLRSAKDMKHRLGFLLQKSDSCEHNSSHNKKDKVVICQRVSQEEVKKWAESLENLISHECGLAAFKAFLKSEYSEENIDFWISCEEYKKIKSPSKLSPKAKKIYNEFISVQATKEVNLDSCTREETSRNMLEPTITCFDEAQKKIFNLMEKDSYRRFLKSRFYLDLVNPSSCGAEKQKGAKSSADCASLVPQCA
# MrgX1 antag – human MrgX1 receptor antagonism, primary screen | Q96LB2 | MRGX1-HEK293 calcium flux, Fluo-4, BAM8-22 antagonism; stronger effect = lower value | B-score at 10 µM | 1.3% of 310,000 active | AID 588676;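 active means calcium-response B-score plate-corrected more than 3 library SD below zero, starting fluorescence within 5 deviations, no agonist response on first addition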;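 further: peak minus trough fluorescence over baseline after final BAM8-22 challenge near maximal dose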
# Target sequence (Q96LB2 whole entry, looked up): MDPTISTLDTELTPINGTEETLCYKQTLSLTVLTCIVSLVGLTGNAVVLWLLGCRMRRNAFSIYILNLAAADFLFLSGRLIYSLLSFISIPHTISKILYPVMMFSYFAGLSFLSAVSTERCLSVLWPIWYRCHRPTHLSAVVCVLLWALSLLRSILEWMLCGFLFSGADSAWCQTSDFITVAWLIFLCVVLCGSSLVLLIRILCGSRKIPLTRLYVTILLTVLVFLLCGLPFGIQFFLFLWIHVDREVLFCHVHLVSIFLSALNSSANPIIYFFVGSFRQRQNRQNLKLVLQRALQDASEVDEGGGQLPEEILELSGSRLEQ
# MrgX1 agonist – activates human MrgX1 receptor signaling; B-score at 10 µM; 0.44% of 310,000 active; MrgX1-HEK293 cells, Fluo-4 calcium fluorescence, agonist mode; stronger effect = higher value; Q96LB2;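 active means calcium response B-score plate-corrected fluorescence ratio at least 3 library SD, with starting fluorescence B-score inside 5 SD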
#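 System – MrgX1-expressing HEK293 cells · Incubation – cells plated overnight, dye loaded 0.5 h 37 °C, 0.5 h room temperature · Technique – kinetic Fluo-4 NW fluorescence of intracellular calcium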
# MrgX1 allo act – allosterically activates human MrgX1 receptor signaling. Q96LB2. MrgX1-HEK293, Fluo-4 calcium flux, FDSS; stronger effect = higher value. B-score at 10 µM. 0.63% of 310,000 active. AID 588675;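 active means plate-corrected calcium response at least 3 library SD above typical, normal starting fluorescence, not activating the receptor alone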;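 further: compound read alongside a low EC10 to EC30 dose of BAM8-22 agonist; peak minus trough fluorescence over baseline measured at the second addition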
# Kir21 inh – blocks the mouse Kir2.1 inward-rectifier potassium channel; AID 1672; P35561; HEK293-Kir2.1, FluxOR thallium flux fluorescence; stronger effect = lower value; 0.85% of 310,000 active; B-score at 10 µM;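 active means fluorescence ratio B-score at or below minus 3 SD of library scores, with starting-brightness B-score within 2 SD, cut at about -4.2 in these data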;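 further: channel flux triggered by added potassium and thallium sulfate stimulus; B-score of peak minus minimum fluorescence over baseline after thallium stimulus; more negative B-score means stronger Kir2.1 block with less thallium influx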
# RGS4 activ val – RGS4 activation, validation assay | shares compounds with RGS4 act | HEK293 M3R/RGS4 inducible, carbachol calcium flux Fluo4 | inhibition, % at 10 µM | 89% of 1,100 active;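 active means inhibition above 3 SD of the buffer control wells, cut at about 41% in these data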;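 further: signal is the integrated peak-minus-minimum Fluo4 fluorescence over baseline ratio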
# M3R Ca counter – RGS4 activator counter-screen hit in non-induced cells; AID 602283; HEK293 M3R non-induced RGS4, Fluo4 calcium flux; after carbachol challenge at its EC90; 82% of 1,100 active; shares compounds with RGS4 act; inhibition, % at 10 µM;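 active means inhibition exceeding 3 SD of buffer-only control wells, cut at about 26% in these data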;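 further: percent drop in integrated peak-minus-baseline over baseline Fluo4 ratio after carbachol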
# * = called active by the depositor; i = inactive; nt = no result given. This is a sample that favours compounds with a hit; in the whole collection about 4.1% have one here.
SMILES,RGS4 act,RGS4 block,MrgX1 antag,MrgX1 agonist,MrgX1 allo act,Kir21 inh,RGS4 activ val,M3R Ca counter
CC1CC(C)(C)N(C(=O)CSc2ccc(-c3ccc(F)cc3)nn2)c2ccccc21 (stereo unspecified),-13*,i,i,i,i,-0.7,94*,72*
COc1ccc(S(=O)(=O)n2cnc3cc(C)c(C)cc32)cc1C,-10*,i,i,i,i,-0.93,88*,46*
CN(C(=O)CCc1nnc(CCCCc2ccccc2)o1)C1CCOCC1,i,i,i,i,i,2.2,nt,nt
Cc1ccccc1NC(=O)CSc1ccc(-c2ccc(-n3cccn3)cc2)nn1,i,i,i,i,i,2.3,nt,nt
O=C(COc1ccc2c(c1)OCO2)Nc1ccccc1F,i,i,i,i,i,0.49,nt,nt
CC(=O)CCc1ccc(OCC(O)CNC2CCCc3ccccc32)cc1 (stereo unspecified),i,i,i,i,i,-3.4,nt,nt
C=CCn1c(=O)/c(=C\c2ccccn2)s/c1=C(/C#N)C(=O)NCC1CCCO1 (stereo unspecified),i,i,i,i,i,1.2,nt,nt
COCCNC(=S)N/N=C(\C)c1cccc(C(F)(F)F)c1,i,i,i,i,i,-0.02,nt,nt
CC(C)N(CC#CC(O)(c1ccccc1)c1ccccc1)CCO,-8.6*,i,i,i,i,0.24,91*,52*
O=C(c1ccccc1)N1CCN=C1c1ccccc1,i,i,i,i,i,-0.31,nt,nt
Cc1cccc(C(=O)Nc2cc(C)ccc2NC(=O)COc2ccccc2)c1,i,i,i,i,i,-0.33,nt,nt
COC(=O)c1ccc(CN2CCC(Oc3cccc(C(=O)N4CCCC4)c3)CC2)cc1,-8*,i,i,i,i,0.67,87*,59*
CN1C[C@@H]2C[C@@H](C3=Cc4cc(Cl)ccc4OC3)N3CCC[C@@]23C1=O,i,i,i,i,i,-1.4,nt,nt
CCN(CC(=O)Nc1c(F)cccc1F)C(=O)c1cc(-c2cccs2)nn1-c1ccccc1,-9.4*,i,i,i,i,-0.42,52*,84*
CC(C)NC(=O)C1CC=CCC1C(=O)O (stereo unspecified),i,i,i,i,i,0.5,nt,nt
CN1CCN(CCNC(=O)c2ccc3nc(-c4ccc(F)cc4)c(-c4ccc(F)cc4)nc3c2)CC1,-9.7*,i,i,i,i,0.65,90*,84*
CCOC(=O)c1cc2sc(C)cc2n1CC(=O)N(CC)CC,i,i,i,i,i,0.03,nt,nt
C#CCOC(=O)Nc1cccn(Cc2c(Cl)cccc2Cl)c1=O,i,i,i,i,i,-0.22,nt,nt
CN1/C(=C\C(=O)Nc2ccc(F)cc2)C(C)(C)c2ccccc21,-8.8*,i,i,i,i,-3.5,50*,26*
Cc1cccc(NC(=O)C(=O)C2C(=O)Nc3ccccc32)c1 (stereo unspecified),i,i,i,i,i,-0.2,nt,nt
CCN(CC)CC#CCOC(c1ccccc1)c1ccccc1,-9.2*,i,i,i,i,-3,88*,57*
COc1cccc(CN2CC(C(=O)NCCOc3ccccc3F)CCC2=O)c1 (stereo unspecified),i,i,i,i,i,-0.74,nt,nt
Cc1ccc(NC(=S)NC(NC(=O)c2ccccc2C)C(Cl)(Cl)Cl)c(C)c1 (stereo unspecified),-8.5*,i,i,i,i,0.26,0,0
CN(CCN(C)C(C)(C)C)C(=O)C(c1ccccc1)c1ccccc1,-12*,i,i,i,i,0.93,94*,75*
C=CCOC(=O)C1=C(C)NC(SCC)=C(C#N)C1c1ccc(Cl)cc1 (stereo unspecified),-7.6*,i,i,i,i,0.02,93*,84*
SMILES,RGS4 act,RGS4 block,MrgX1 antag,MrgX1 agonist,MrgX1 allo act,Kir21 inh,RGS4 activ val,M3R Ca counter
O=C(Cn1cc(C(=O)C2CC2)c2ccccc21)NCc1ccccc1,i,i,i,i,i,0.66,nt,nt
COc1ccc(-c2cc(C(=O)N(C)CC(=O)Nc3cccc(F)c3)c3ccccc3n2)cc1,-8.2*,i,i,i,i,-2.9,70*,28*
OCCCNc1cc(-c2ccccc2)nc2cc(-c3ccc(F)cc3)nn12,-8.8*,i,i,i,i,-0.76,68*,42*
Cc1ccccc1NCc1nc2ccccc2n1C,i,i,i,i,i,2.6,nt,nt
c1ccc(-c2cn(-c3ccccc3)c3ncnc(N4CCCCC4)c23)cc1,i,i,i,i,i,1.2,nt,nt
COc1ccccc1C(=O)NCC(c1cccs1)N1CCc2ccccc21 (stereo unspecified),-7.8*,i,i,i,i,-0.02,62*,36*
C(=N\c1nc2ccccc2n1Cc1ccccc1)/c1cccs1,-9.8*,i,i,i,i,1.6,76*,41*
O=C(OCc1ccco1)c1cccnc1,i,i,i,i,i,-0.92,nt,nt
CCCCOc1ccc(C(=O)OC2CC(C)N(C)CC2C)cc1 (stereo unspecified),-9.5*,i,i,i,i,-3.5,91*,86*
CC1(C)CC(C)(c2ccc(O)cc2O)N(c2ccc3ccccc3c2)C(=S)N1 (stereo unspecified),i,i,i,i,i,-0.83,nt,nt
Cc1ccc(Sc2ccc(N)cc2C#N)cc1,-8.8*,i,i,i,i,2,83*,42*
C=CCN1C(=O)/C(=C2\SC(N3CCOCC3)=NC2=O)c2cc(Br)ccc21,-8.6*,i,i,i,i,2.6,86*,63*
NC(=O)c1cc([N+](=O)[O-])ccc1NCc1cnccn1,nt,nt,i,i,i,nt,nt,nt
CC1=C(C(=O)OCC2CCCO2)C(c2ccccc2)C2=C(CC(C)(C)CC2=O)N1 (stereo unspecified),-8.2*,i,i,i,i,1.9,0,0
CN1CCN(c2ncccc2S(=O)(=O)N2CCCCC2)CC1,-12*,i,i,i,i,0.86,90*,73*
O=c1[nH]c(C2CCCN(S(=O)(=O)Cc3ccccc3)C2)nc2c1nnn2Cc1cccc(Cl)c1 (stereo unspecified),i,i,i,i,i,-0.52,nt,nt
